Published values from different studies.
Compare with care: the assays were run in different laboratories.
Target: Serine-protein kinase ATM (ATM, Homo sapiens, UniProt Q13315)

`Cc1ccc(C(=O)NCc2ccsc2)cc1C#Cc1cn(C(C)C)c2ncnc(N)c12` has an activity vs control of 101% (enzyme activity, inhibitor; 1 µM).
With `Cc1cnc(NC2CCOCC2)nc1-n1cnc(C(=O)NC(CN)c2cc(F)cc(Cl)c2)c1` (centres unmarked) the remaining activity was 102% (enzyme activity, inhibitor, radiometric; 1 µM).
For `CCCCNc1ncc2c(-c3ccc(F)cc3)nn(C[C@H]3CC[C@H](N)CC3)c2n1`, the inhibition was 57.4% (target engagement in cells, inhibitor, chemoproteomics; 20 mM).
`Cc1cc(NC(=O)c2cccc3cc(-c4cccc5[nH]nc(N)c45)ccc23)ccc1F` gave an activity vs control of 94% (enzyme activity, inhibitor; 0.1 µM).
`CN1CC(Oc2cnc(C#N)cc2-c2ccn3nc(NC(=O)C4CC4)cc3c2)C1` gave an inhibition of 14% (enzyme activity, inhibitor; 1 µM).
`COc1cccc2c(NCc3ccccc3)nc(-n3c(N)nc4ccccc43)nc12` has an inhibition of -4.3% (target engagement in cells, inhibitor, chemoproteomics; 20 mM).
With `COc1cc(Cl)c(C(=O)N[C@@H](CN[C@H]2CC[C@@H](N)CC2)Cc2ccc(C#N)cc2)cc1-c1ccc(CN[C@H](C)c2ccc(C)cc2)o1` the remaining activity was 106% (enzyme activity, inhibitor; 1 µM).
For `Cc1ccc(NC(=O)c2ccc(C)c(C(F)(F)F)c2)cc1C#Cc1nn(C2CCC(O)CC2)c2ncnc(N)c12` (centres unmarked), the remaining signal was 102% (cell-free assay; 10 µM).
